These results are taken from ChEMBL document CHEMBL5653630, “Activation of the p53-MDM4 regulatory axis defines the anti-tumour response to PRMT5 inhibition through its role in regulating cellular splicing” (Sci Rep, 2018).

One test deals with C-4-II. In words: Antiproliferative activity against human C-4-II cells assessed as cell growth inhibition incubated for 10 days. In kind it is functional. The settings on record: 240 h, time 10 day. Put shortly:
(§1)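 Cells kept in RPMI-1640 with 10% FBS, 2 mM L-alanyl-L-glutamine and 1 mM Na pyruvate (or a special medium) at 37°C, 5% CO2. Compound added 24 h after seeding, 10 concentrations in 3.16-fold dilution, 0.1% DMSO final. Medium replaced and cells re-dosed at 168 h; 240 h incubation. Nuclei fixed, dye-stained and imaged. gIC50 = growth midway between untreated and time-zero cell counts, from a 4-parameter fit.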

The subject of the next test is JEG-3. Put plainly: Antiproliferative activity against human JEG-3 cells assessed as cell growth inhibition incubated for 10 days. In kind it is functional. The note with it: JEG-3, 240 h, time 10 day. Put shortly:
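Eurofins-panel 10-day assay in 384-well plates. Cells grown in RPMI-1640 with 10% FBS, 2 mM L-alanyl-L-glutamine and 1mM Na pyruvate, or a special medium, at 37°C in 5% CO₂. Compound added 24 h after seeding, 10-point 3.16-fold series in 0.1% DMSO. Medium replaced and compound re-dosed at 168 h. Nuclei fixed and stained after 240 h, then imaged to give a relative cell count. gIC50 is the concentration giving growth midway between untreated and time-zero counts, from a 4-parameter fit.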

Another test relates to BeWo. Put plainly: Antiproliferative activity against human BeWo cells assessed as cell growth inhibition incubated for 10 days. In kind it is functional. The settings on record: 240 h, time 10 day. In outline: as §1
A further test concerns RKO. Put plainly: Antiproliferative activity against human RKO cells assessed as cell growth inhibition incubated for 10 days. In kind it is functional. The note with it: 240 h, time 10 day.
The subject of a further test is SW837. In words: Antiproliferative activity against human SW837 cells assessed as cell growth inhibition incubated for 10 days. In kind it is functional. The settings on record: SW837, 240 h, time 10 day.
A further test relates to RL95-2. In words: Antiproliferative activity against human RL95-2 cells assessed as cell growth inhibition incubated for 10 days. In kind it is functional. The note with it: RL95-2, 240 h, time 10 day.
The next test concerns OE19. Put plainly: Antiproliferative activity against human OE19 cells assessed as cell growth inhibition incubated for 10 days. In kind it is functional. The settings on record: OE19, 240 h, time 10 day.
A further test deals with T98G. In words: Antiproliferative activity against human T98G cells assessed as cell growth inhibition incubated for 10 days. In kind it is functional. The settings on record: 240 h, time 10 day.
The test system of the next test is Detroit 562. Put plainly: Antiproliferative activity against human Detroit 562 cells assessed as cell growth inhibition incubated for 10 days. The settings on record: Detroit 562, 240 h, time 10 day. In kind it is functional. Put shortly: (§2)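 Outsourced panel run in 384-well plates. Cells were grown in RPMI-1640/10% FBS or a special medium at 37°C, 5% CO2. Compound was added 24 h after seeding as a 10-point, 3.16-fold series in 0.1% DMSO. Medium was refreshed and cells re-dosed at 168 h, with a time-zero plate kept. At 240 h cells were fixed, nuclei stained and imaged. gIC50 is growth midway between untreated and time zero, from a 4-parameter fit.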

The next test deals with SW1463. In words: Antiproliferative activity against human SW1463 cells assessed as cell growth inhibition incubated for 10 days. In kind it is functional. The settings on record: SW1463, 240 h, time 10 day.
Test [1] in a line: Antiproliferative activity against human A7 cells assessed as cell growth inhibition incubated for 10 days. In kind it is functional. The note with it: A7, 240 h, time 10 day. Put shortly: as §1
The test system of another test is C32. Put plainly: Antiproliferative activity against human C32 cells assessed as cell growth inhibition incubated for 10 days. The note with it: C32, 240 h, time 10 day. In kind it is functional. In outline:
as §1

A further test relates to A101D. In words: Antiproliferative activity against human A101D cells assessed as cell growth inhibition incubated for 10 days. In kind it is functional. The settings on record: 240 h, time 10 day. In outline:
as §1

Another test concerns RPMI-7951. In words: Antiproliferative activity against human RPMI-7951 cells assessed as cell growth inhibition incubated for 10 days. In kind it is functional. The settings on record: RPMI-7951, 240 h, time 10 day.
The subject of another test is ChaGo-K-1. In words: Antiproliferative activity against human ChaGo-K-1 cells assessed as cell growth inhibition incubated for 10 days. In kind it is functional. The settings on record: ChaGo-K-1, 240 h, time 10 day. Put shortly:
as §2

The subject of the next test is NCI-H460. In words: Antiproliferative activity against human NCI-H460 cells assessed as cell growth inhibition incubated for 10 days. In kind it is functional. The note with it: NCI-H460, 240 h, time 10 day.
The test system of the next test is Calu-1. In words: Antiproliferative activity against human Calu-1 cells assessed as cell growth inhibition incubated for 10 days. In kind it is functional. The note with it: Calu-1, 240 h, time 10 day. Put shortly:
as §2

The subject of another test is OVCAR-3. In words: Antiproliferative activity against human OVCAR-3 cells assessed as cell growth inhibition incubated for 10 days. In kind it is functional. The settings on record: OVCAR-3, 240 h, time 10 day.
The next test deals with Caov-3 cell line. Put plainly: Antiproliferative activity against human Caov-3 cell line assessed as cell growth inhibition incubated for 10 days. In kind it is functional. The settings on record: Caov-3, 240 h, time 10 day. Put shortly:
as §2

In a further test the test system is ASPC1. In words: Antiproliferative activity against human ASPC1 cells assessed as cell growth inhibition incubated for 10 days. In kind it is functional. The settings on record: ASPC1, 240 h, time 10 day. Put shortly:
as §1

For the next test, the system named is YAPC. Put plainly: Antiproliferative activity against human YAPC cells assessed as cell growth inhibition incubated for 10 days. The settings on record: 240 h, time 10 day. In kind it is functional.
A short description of test [2]: Antiproliferative activity against human BC1 cell line assessed as cell growth inhibition incubated for 10 days. The note with it: BC1, 240 h, time 10 day. In kind it is functional. Put shortly:
as §1

Another test concerns PC-3. Put plainly: Antiproliferative activity against human PC-3 cells assessed as cell growth inhibition incubated for 10 days. In kind it is functional. The note with it: PC-3, 240 h, time 10 day.
The test system of another test is DU-145. Put plainly: Antiproliferative activity against human DU-145 cells assessed as cell growth inhibition incubated for 10 days. In kind it is functional. The settings on record: DU-145, 240 h, time 10 day. Put shortly: as §2
In another test the test system is CWR22R. In words: Antiproliferative activity against human 22Rv1 cells assessed as cell growth inhibition incubated for 10 days. In kind it is functional. The settings on record: 22Rv1, 240 h, time 10 day. Put shortly: as §1
Another test deals with CAL-62. Put plainly: Antiproliferative activity against human CAL-62 cells assessed as cell growth inhibition incubated for 10 days. In kind it is functional. The note with it: CAL-62, 240 h, time 10 day. Put shortly: as §1
Another test relates to SW 954. Put plainly: Antiproliferative activity against human SW 954 cells assessed as cell growth inhibition incubated for 10 days. In kind it is functional. The settings on record: SW 954, 240 h, time 10 day.
Test [3] deals with Protein arginine N-methyltransferase 5 (Homo sapiens) (UniProt O14744). Put plainly: Inhibition of PRMT5 in human Z138 cells expressing full length MDM4 assessed as induction of p21 at 1 uM incubated for 4 days by Western blot analysis. In kind it is cell-based. The settings on record: time 4.0 day.
Chain of Protein arginine N-methyltransferase 5 (Homo sapiens) (O14744 whole entry): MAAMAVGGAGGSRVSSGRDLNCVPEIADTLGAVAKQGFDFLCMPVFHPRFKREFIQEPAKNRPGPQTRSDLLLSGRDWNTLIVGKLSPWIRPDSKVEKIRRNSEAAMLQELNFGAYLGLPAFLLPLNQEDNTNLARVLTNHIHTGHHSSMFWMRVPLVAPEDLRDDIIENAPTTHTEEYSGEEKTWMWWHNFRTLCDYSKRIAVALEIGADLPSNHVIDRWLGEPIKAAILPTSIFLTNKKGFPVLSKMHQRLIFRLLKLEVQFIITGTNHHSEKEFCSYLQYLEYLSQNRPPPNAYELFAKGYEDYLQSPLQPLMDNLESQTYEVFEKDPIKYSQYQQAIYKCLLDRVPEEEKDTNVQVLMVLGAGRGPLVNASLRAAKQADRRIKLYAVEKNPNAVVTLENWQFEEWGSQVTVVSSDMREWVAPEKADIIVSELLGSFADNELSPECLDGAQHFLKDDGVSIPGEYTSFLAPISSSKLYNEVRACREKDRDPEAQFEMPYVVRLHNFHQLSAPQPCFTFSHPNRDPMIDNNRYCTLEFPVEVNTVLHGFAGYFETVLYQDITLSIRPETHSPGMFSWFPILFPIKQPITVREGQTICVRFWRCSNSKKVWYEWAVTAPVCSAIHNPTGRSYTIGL
The subject of the next test is RCK8. Put plainly: Antiproliferative activity against human RCK8 cells assessed as reduction in cell viability. In kind it is functional, cell-based.
Another test has as its system MDA-MB-468. In words: Induction of cell cycle arrest in human MDA-MB-468 cells assessed as increase in 4n cell population measured upto 5000 nM measured for 7 to 10 days by propidium iodide staining based flow cytometric analysis. In kind it is functional. The note with it: time 7-10 day.
Another test deals with Maver1. Put plainly: Induction of apoptosis in human MAVER-1 cells assessed as dead cells incubated for 6 days by annexin-V/FITC propidium iodide staining based flow cytometry analysis. In kind it is functional, cell-based. The settings on record: dose <= 5000.0 nM, time 6.0 day.
For test [4], the system named is Z-138. Put plainly: Antitumor activity against human Z138 cells xenografted in mouse at 25 to 50 mg/kg, po qd measured at 14 to 21 days. In kind it is functional, organism-based. The note with it: dose lower […], dose upper 50.0 mg/kg, time 14-21 day.
The test system of test [5] is Z-138. In words: In vivo inhibition of PRMT5 in human Z138 cells xenografted in mouse assessed as increase in p53 level at 100 mg/kg, po BID measured for 7 days by immunohistochemical analysis. In kind it is functional, organism-based. The note with it: time 7.0 day.
Test [6] deals with Z-138. In words: In vivo inhibition of PRMT5 in human Z138 cells xenografted in mouse assessed as increase in GADD45A expression at 100 mg/kg, po BID measured for 7 days. In kind it is functional, organism-based. The settings on record: time 7.0 day.

Structures are written as SMILES. Calls of active or inactive are those of the source. The calls are words filed in the database; no cut-off is given here.

Turning to `O=C(NC[C@H](O)CN1CCc2ccccc2C1)c1ccnc(NC2CCC2)c1`, the GI50 in the test on C-4-II amounted to 0.266 µM; in the test on JEG-3, 0.216 µM; in the test with BeWo, 1.09 µM; in the test with RKO it was 0.772 µM; in the test on SW837, 0.102 µM; in the test on RL95-2 it was 0.218 µM. Further, the GI50 in the test on OE19 is 0.098 µM; with T98G, 0.0273 µM; in the test on Detroit 562, 0.104 µM; with SW1463 it was 0.77 µM; in test [1], 0.0367 µM; in the test on C32, 0.0141 µM. The GI50 in the test with A101D was 0.19 µM; in the test with RPMI-7951, 0.0442 µM; in the test with ChaGo-K-1 it was 1.19 µM; with NCI-H460, 0.224 µM; in the test with Calu-1, 3.05 µM; in the test with OVCAR-3, 0.0514 µM. Also, the concentration for 50% growth inhibition (GI50) in the test with Caov-3 cell line amounted to 0.298 µM; in the test on ASPC1, 0.302 µM; in the test on YAPC it was 0.168 µM; in test [2], 0.0696 µM; in the test on PC-3 it was 0.873 µM; with DU-145, 0.151 µM. Moreover, the results for the GI50 with CWR22R, in the test on CAL-62 and in the test on SW 954 were 2.48 µM, 0.253 µM and 10 µM, respectively. For the same compound, in test [3], the inhibition result was “inactive”. Besides, in the test on RCK8, the result was Active.
For `CC(=O)N1CCC(Nc2cc(C(=O)NC[C@H](O)CN3CCc4ccccc4C3)ncn2)CC1` [PEMRAMETOSTAT], the result in the test on MDA-MB-468 and in the test with Z-138 [4] was Active. Moreover, the Activity result in the test on Maver1 was “Dose-Dependent Effect”. The inhibition entry in the test with Z-138 [5] and with Z-138 [6] was “Active” each time.
